Measured values taken from ChEMBL document CHEMBL3352004, “(7-Benzyloxy-2,3-dihydro-1H-pyrrolo[1,2-a]indol-1-yl)acetic Acids as S1P1 Functional Antagonists” (ACS Med Chem Lett, 2014).
In brackets after ≈: the same amount, converted by molar mass. One block for each compound: values may come before it.

Tests used:
[1] = Activation of Inward rectifier potassium channel in human atrial myocytes; assay type: cell-based; conditions: Cardiac atrium
[2] = target: T1, Sphingosine 1-phosphate receptor 1 (Homo sapiens, UniProt P21453); assay: Agonist activity at human S1P1 receptor assessed as cAMP accumulation by HTRF assay; assay type: functional
Procedure, shortened: (§1)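 S1P1 engagement measured as cyclase activity in a homogeneous time-resolved fluorescence (HTRF) assay.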

[3] = target: T1, Sphingosine 1-phosphate receptor 1; assay: Agonist activity at human S1P1 receptor assessed as cAMP accumulation by HTRF assay relative to S1P; assay type: functional
[4] = target: T1, Sphingosine 1-phosphate receptor 1; assay: Agonist activity at human S1P1 receptor by beta-arrestin recruitment assay
[5] = target: T1, Sphingosine 1-phosphate receptor 1; assay: Agonist activity at human S1P1 receptor by beta-arrestin recruitment assay relative to S1P
[6] = target: Sphingosine 1-phosphate receptor 2 (Homo sapiens, UniProt O95136); assay: Agonist activity at human S1P2 receptor by beta-arrestin recruitment assay
[7] = target: Sphingosine 1-phosphate receptor 3 (Homo sapiens, UniProt Q99500); assay: Agonist activity at human S1P3 receptor by beta-arrestin recruitment assay
[8] = target: T2, Sphingosine 1-phosphate receptor 4 (Homo sapiens, UniProt O95977); assay: Agonist activity at human S1P4 receptor by beta-arrestin recruitment assay
T2 sequence (O95977 whole entry): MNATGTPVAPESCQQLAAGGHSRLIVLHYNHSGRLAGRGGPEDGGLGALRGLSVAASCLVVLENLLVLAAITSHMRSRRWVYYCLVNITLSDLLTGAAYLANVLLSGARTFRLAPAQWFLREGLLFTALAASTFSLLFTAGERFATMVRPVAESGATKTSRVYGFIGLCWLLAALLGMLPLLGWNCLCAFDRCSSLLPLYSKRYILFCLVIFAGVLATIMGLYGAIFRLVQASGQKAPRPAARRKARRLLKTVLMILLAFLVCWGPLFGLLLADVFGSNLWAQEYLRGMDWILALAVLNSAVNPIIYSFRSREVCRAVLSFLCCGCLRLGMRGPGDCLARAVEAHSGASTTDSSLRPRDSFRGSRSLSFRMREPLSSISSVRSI

[9] = target: T3, Sphingosine 1-phosphate receptor 4 (Homo sapiens) (UniProt O95977); assay: Agonist activity at human S1P4 receptor by beta-arrestin recruitment assay relative to S1P
T3 sequence (whole entry): T2 sequence (O95977 whole entry)

[10] = target: T4, Sphingosine 1-phosphate receptor 5 (Homo sapiens, UniProt Q9H228); assay: Agonist activity at human S1P5 receptor by beta-arrestin recruitment assay
[11] = target: T4, Sphingosine 1-phosphate receptor 5; assay: Agonist activity at human S1P5 receptor by beta-arrestin recruitment assay relative to S1P
[12] = Systemic clearance in Sprague-Dawley rat at 1 mg/kg, iv; assay type: ADME, organism-based; design: dose 1 mg/kg, route intravenous; conditions: in vivo
[13] = Volume of distribution at steady state in Sprague-Dawley rat at 1 mg/kg, iv; assay type: ADME, organism-based; design: dose 1 mg/kg, route intravenous; conditions: in vivo, read-out: Vdss
[14] = Cmax in Sprague-Dawley rat at 1 mg/kg, po; assay type: ADME, organism-based; design: dose 1 mg/kg, route oral; conditions: in vivo
[15] = Tmax in Sprague-Dawley rat at 1 mg/kg, po; assay type: ADME, organism-based; design: dose 1 mg/kg, route oral; conditions: in vivo
[16] = AUC (0 to infinity) in Sprague-Dawley rat at 1 mg/kg, iv or at 1 mg/kg, po; assay type: ADME, organism-based; conditions: plasma
[17] = Elimination half life in Sprague-Dawley rat at 1 mg/kg, po; assay type: ADME, organism-based; design: dose 1 mg/kg, route oral; conditions: in vivo, read-out: beta t1/2 (converted)
[18] = Oral bioavailability in Sprague-Dawley rat at 1 mg/kg; assay type: ADME, organism-based; conditions: in vivo
[19] = Ratio of drug level in brain to plasma in Sprague-Dawley rat; assay type: ADME; conditions: read-out: BPR
Procedure, shortened: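 Abbreviated rat CNS distribution: a single 1.0 mg/kg oral dose, with brain and plasma drug levels measured over 6 h. Brain-to-plasma ratio derived from these levels.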

Rattus norvegicus [20] = species: Rattus norvegicus; assay: Reduction in lymphocyte count in Sprague-Dawley rat; assay type: functional, organism-based
Procedure, shortened: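 A PK/PD model relating plasma drug concentration to circulating lymphocyte counts was used to derive the plasma concentration that reduces lymphocytes by 50% (LL IC50, ng/mL).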

[21] = target: Sphingosine 1-phosphate receptor 1 (Mus musculus, UniProt O08530); assay: Agonist activity at mouse S1P1 receptor assessed as cAMP accumulation by HTRF assay; assay type: functional; procedure, shortened: as §1
[22] = target: Sphingosine 1-phosphate receptor 1 (Mus musculus) (UniProt O08530); assay: Agonist activity at mouse S1P1 receptor assessed as cAMP accumulation by HTRF assay relative to S1P; assay type: functional
[23] = target: Sphingosine 1-phosphate receptor 1 (Rattus norvegicus, UniProt P48303); assay: Agonist activity at rat S1P1 receptor assessed as cAMP accumulation by HTRF assay; assay type: functional; procedure, shortened: as §1
[24] = target: Sphingosine 1-phosphate receptor 1 (Rattus norvegicus) (UniProt P48303); assay: Agonist activity at rat S1P1 receptor assessed as cAMP accumulation by HTRF assay relative to S1P; assay type: functional
[25] = target: Sphingosine-1-phosphate receptor 1 (Canis lupus familiaris, UniProt W5VNF7); assay: Agonist activity at dog S1P1 receptor assessed as cAMP accumulation by HTRF assay; assay type: functional; procedure, shortened: as §1
[26] = target: Sphingosine-1-phosphate receptor 1 (Canis lupus familiaris) (UniProt W5VNF7); assay: Agonist activity at dog S1P1 receptor assessed as cAMP accumulation by HTRF assay relative to S1P; assay type: functional
[27] = target: Sphingosine 1-phosphate receptor 1 (Macaca mulatta, UniProt H9EUW9); assay: Agonist activity at monkey S1P1 receptor assessed as cAMP accumulation by HTRF assay; assay type: functional; procedure, shortened: as §1
[28] = target: Sphingosine 1-phosphate receptor 1 (Macaca mulatta) (UniProt H9EUW9); assay: Agonist activity at monkey S1P1 receptor assessed as cAMP accumulation by HTRF assay relative to S1P; assay type: functional
[29] = target: Voltage-gated inwardly rectifying potassium channel KCNH2 (Homo sapiens, UniProt Q12809); assay: Binding affinity to human ERG
Rattus norvegicus [30] = species: Rattus norvegicus; assay: Toxicity in telemeterized rat assessed as effect on cardiovascular function; assay type: organism-based, Heart; conditions: in vivo
Cytochrome P450 2C9 = Cytochrome P450 2C9 (Homo sapiens, UniProt P11712); assay: Inhibition of CYP2C9 (unknown origin); assay type: ADME
[31] = target: P2Y purinoceptor (Rattus norvegicus); assay: Binding affinity to P2Y purinoceptor (rat) by [35S]dATPalphaS competitive binding assay; conditions: read-out: IC50

T1 sequence (P21453 whole entry): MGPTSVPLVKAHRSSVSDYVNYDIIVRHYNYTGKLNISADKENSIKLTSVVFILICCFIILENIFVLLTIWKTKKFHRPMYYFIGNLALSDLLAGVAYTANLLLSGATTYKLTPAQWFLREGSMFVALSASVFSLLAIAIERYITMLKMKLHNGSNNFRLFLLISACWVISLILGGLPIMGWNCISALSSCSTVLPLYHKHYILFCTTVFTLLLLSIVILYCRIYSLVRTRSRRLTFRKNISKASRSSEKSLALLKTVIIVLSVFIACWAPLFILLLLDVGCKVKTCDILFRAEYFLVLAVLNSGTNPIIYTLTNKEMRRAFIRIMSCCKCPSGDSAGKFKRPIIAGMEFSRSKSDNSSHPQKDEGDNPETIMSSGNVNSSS
T4 sequence (Q9H228 whole entry): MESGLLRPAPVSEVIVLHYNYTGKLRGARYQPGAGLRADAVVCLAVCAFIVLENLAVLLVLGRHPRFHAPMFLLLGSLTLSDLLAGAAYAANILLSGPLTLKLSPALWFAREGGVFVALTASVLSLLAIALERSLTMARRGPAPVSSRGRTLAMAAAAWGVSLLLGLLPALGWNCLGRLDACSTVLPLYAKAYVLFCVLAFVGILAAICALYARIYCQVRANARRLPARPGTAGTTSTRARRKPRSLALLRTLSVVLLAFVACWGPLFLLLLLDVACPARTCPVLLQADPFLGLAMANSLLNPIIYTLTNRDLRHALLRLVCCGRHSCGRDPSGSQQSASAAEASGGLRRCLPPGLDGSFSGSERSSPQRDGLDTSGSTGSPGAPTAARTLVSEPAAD
Sequence of Sphingosine 1-phosphate receptor 1 (Rattus norvegicus) (P48303 whole entry): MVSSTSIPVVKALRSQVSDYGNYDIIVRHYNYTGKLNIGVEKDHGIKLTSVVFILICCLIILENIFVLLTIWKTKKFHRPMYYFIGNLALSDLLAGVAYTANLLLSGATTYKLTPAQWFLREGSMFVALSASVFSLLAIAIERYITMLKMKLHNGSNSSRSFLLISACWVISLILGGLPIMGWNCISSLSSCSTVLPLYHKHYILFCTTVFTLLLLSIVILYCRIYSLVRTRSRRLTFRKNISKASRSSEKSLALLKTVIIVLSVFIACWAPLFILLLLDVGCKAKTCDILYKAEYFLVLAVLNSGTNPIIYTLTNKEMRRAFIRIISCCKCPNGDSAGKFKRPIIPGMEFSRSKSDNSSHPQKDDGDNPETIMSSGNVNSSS
Sequence of Sphingosine 1-phosphate receptor 1 (Rattus norvegicus, UniProt P48303) (P48303 whole entry): as above
Sequence of Voltage-gated inwardly rectifying potassium channel KCNH2 (Q12809 whole entry): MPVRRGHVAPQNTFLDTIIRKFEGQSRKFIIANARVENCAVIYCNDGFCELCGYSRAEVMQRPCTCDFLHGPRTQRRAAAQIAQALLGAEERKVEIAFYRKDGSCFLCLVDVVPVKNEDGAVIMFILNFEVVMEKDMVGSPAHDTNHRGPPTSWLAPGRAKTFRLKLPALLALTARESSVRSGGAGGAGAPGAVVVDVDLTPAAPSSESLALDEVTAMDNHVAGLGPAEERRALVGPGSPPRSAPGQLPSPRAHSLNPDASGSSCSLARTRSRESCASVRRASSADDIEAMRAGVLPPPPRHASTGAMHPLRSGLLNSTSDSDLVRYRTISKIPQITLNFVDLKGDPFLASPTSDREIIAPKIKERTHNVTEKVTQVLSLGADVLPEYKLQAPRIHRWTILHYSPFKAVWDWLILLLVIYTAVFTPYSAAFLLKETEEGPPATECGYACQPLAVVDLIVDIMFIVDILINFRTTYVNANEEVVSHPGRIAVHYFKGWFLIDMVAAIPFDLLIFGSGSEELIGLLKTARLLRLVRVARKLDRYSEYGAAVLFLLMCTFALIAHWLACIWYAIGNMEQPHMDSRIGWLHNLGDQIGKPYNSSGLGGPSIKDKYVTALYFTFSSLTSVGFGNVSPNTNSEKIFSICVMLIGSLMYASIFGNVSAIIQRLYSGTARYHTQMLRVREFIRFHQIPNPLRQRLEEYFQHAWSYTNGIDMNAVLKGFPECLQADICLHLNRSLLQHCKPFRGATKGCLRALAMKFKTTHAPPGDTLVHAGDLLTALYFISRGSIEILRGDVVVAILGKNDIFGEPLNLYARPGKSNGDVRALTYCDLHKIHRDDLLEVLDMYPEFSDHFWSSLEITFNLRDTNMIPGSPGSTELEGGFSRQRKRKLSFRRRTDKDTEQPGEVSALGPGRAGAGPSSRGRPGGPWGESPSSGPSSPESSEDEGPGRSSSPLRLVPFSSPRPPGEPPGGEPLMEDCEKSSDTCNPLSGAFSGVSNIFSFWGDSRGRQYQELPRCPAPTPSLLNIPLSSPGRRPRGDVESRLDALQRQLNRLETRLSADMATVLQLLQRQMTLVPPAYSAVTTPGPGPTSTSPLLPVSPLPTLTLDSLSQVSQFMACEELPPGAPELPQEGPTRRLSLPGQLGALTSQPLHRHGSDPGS
Sequence of Sphingosine 1-phosphate receptor 3 (Q99500 whole entry): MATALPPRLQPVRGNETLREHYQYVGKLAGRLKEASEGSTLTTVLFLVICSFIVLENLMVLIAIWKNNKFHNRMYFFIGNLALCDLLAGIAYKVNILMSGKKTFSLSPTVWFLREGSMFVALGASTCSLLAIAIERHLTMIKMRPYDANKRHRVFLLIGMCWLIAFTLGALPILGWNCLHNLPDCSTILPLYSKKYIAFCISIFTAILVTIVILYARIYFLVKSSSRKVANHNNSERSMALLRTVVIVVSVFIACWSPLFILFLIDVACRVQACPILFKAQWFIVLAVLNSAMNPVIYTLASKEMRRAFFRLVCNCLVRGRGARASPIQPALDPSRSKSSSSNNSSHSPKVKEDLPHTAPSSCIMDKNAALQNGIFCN
Sequence of Sphingosine 1-phosphate receptor 1 (Mus musculus) (O08530 whole entry): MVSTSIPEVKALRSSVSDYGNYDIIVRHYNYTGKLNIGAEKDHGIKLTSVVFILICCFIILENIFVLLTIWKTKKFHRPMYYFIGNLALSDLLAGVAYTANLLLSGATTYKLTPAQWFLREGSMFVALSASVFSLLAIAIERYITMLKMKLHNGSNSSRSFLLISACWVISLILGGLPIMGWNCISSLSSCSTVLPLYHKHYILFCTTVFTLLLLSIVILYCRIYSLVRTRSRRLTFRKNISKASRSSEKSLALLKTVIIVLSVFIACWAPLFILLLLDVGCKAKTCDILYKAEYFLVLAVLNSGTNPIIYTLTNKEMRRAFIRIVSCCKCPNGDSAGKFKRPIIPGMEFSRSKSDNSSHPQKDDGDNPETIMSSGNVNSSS
Sequence of Sphingosine 1-phosphate receptor 1 (Mus musculus, UniProt O08530) (O08530 whole entry): as above
Sequence of Sphingosine 1-phosphate receptor 1 (Macaca mulatta) (H9EUW9 as listed by the source): as the sequence (P21453 whole entry) above, with P3S, H12L, I37T, K41R, S189P, I241M, E365D counted along it
Sequence of Sphingosine 1-phosphate receptor 1 (Macaca mulatta, UniProt H9EUW9) (H9EUW9 whole entry): as the sequence (P21453 whole entry) above, with P3S, H12L, I37T, K41R, S189P, I241M, E365D counted along it
Sequence of Sphingosine 1-phosphate receptor 2 (O95136 whole entry): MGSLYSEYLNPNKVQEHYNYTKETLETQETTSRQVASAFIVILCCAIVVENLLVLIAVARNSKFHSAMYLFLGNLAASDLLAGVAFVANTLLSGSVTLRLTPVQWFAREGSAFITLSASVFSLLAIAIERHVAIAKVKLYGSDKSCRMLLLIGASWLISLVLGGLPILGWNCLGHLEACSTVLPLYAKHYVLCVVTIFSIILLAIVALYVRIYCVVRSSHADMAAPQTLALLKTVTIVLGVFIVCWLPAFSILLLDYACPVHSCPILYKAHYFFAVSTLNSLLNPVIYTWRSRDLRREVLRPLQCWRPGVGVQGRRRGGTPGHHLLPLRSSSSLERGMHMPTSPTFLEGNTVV
Sequence of Sphingosine-1-phosphate receptor 1 (W5VNF7 whole entry): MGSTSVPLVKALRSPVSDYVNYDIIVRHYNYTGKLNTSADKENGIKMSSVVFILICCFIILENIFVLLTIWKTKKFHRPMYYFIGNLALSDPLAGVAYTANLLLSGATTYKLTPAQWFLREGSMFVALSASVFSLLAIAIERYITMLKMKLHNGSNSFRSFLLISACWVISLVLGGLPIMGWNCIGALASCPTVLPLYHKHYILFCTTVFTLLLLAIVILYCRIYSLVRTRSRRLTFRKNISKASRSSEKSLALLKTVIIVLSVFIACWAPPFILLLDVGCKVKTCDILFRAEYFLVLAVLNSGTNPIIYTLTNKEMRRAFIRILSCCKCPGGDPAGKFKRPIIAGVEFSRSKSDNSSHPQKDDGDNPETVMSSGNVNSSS
Sequence of Sphingosine-1-phosphate receptor 1 (Canis lupus familiaris) (W5VNF7 as listed by the source): as the sequence (W5VNF7 whole entry) above
Sequence of Cytochrome P450 2C9 (P11712 whole entry): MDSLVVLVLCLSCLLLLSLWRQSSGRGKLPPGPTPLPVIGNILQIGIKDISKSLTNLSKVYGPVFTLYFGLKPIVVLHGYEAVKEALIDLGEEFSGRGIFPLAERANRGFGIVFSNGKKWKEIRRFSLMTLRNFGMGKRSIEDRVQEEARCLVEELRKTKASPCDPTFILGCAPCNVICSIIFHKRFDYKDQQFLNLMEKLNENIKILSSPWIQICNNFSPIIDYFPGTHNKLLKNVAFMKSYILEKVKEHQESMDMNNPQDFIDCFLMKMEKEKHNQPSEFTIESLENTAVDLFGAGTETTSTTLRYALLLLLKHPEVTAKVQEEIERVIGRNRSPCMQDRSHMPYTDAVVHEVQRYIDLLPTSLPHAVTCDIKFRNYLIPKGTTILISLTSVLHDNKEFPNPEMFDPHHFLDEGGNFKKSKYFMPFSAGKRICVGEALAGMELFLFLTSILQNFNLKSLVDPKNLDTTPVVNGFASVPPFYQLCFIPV

Compound: CCCCCCCCCCCCC/C=C/[C@@H](O)[C@@H](N)COP(=O)(O)O
EC50 [1]: 2.1 nM

Compound: CC(C)Oc1ccc(COc2ccc3c(c2)c(Cl)c2n3CC[C@@H]2CC(=O)O)cc1C#N
EC50 [2]: 0.025 nM | Emax [3]: 94% | EC50 [4]: 0.63 nM | Emax [5]: 112% | EC50 [6]: > 10000 nM | EC50 [7]: > 10000 nM | EC50 [8]: 8600 nM | Emax [9]: 85% | EC50 [10]: 47 nM | Emax [11]: 84% | clearance [12]: 3.2 mL/min/kg | Vd [13]: 0.9 L/kg | Cmax [14]: 618 ng/mL | Tmax [15]: 4 h | AUC(0-inf) [16]: 4210 ng·h/mL | half-life [17]: 3.44 h | bioavailability [18]: 76.4% | Kp [19]: 0.09 | IC50 (Rattus norvegicus [20]): 0.0104 µg/mL (≈ 0.0237 µM) | EC50 [21]: 0.05 nM | Emax [22]: 104% | EC50 [23]: 0.072 nM | Emax [24]: 93% | EC50 [25]: 0.049 nM | Emax [26]: 66% | EC50 [27]: 0.038 nM | Emax [28]: 96% | Activity [29]: Not Active | Activity (Rattus norvegicus [30]): Non-toxic | IC50 (Cytochrome P450 2C9): 8500 nM | IC50 [31]: 390 nM

Compound: O=C(O)CC1CCn2c1cc1cc(OCc3ccc(C4CCCC4)c(C(F)(F)F)c3)ccc12 (racemic)
EC50 [2]: 0.095 nM

Compound: N#Cc1ccc(COc2ccc3c(c2)cc2n3CCC2CC(=O)O)cc1C(F)(F)F (racemic)
EC50 [2]: 83 nM | Emax [3]: 104%

Compound: O=C(O)CC1CCn2c1cc1cc(OCc3ccc(OCF)c(C(F)(F)F)c3)ccc12 (racemic)
EC50 [2]: 6.7 nM | Emax [3]: 119%

Compound: CC(C)Oc1ccc(COc2ccc3c(c2)cc2n3CCC2CC(=O)O)cc1C(F)(F)F (racemic) [listing 1 of 2 here]
EC50 [2]: 0.15 nM

Compound: CC(C)Oc1ccc(COc2ccc3c(c2)cc2n3CCC2CC(=O)O)cc1C#N (racemic) [listing 1 of 2 here]
EC50 [2]: 0.15 nM

Compound: CC(C)Oc1ccc(COc2ccc3c(c2)cc2n3CCC2CC(=O)O)cc1C#N (racemic) [listing 2 of 2 here]
Emax [3]: 105%

The remaining lines, values ahead:

EC50 [2]: 0.49 nM | Emax [3]: 92%
Compound: N#Cc1cc(COc2ccc3c(c2)cc2n3CCC2CC(=O)O)ccc1C1CCCC1 (racemic)

EC50 [2]: 150 nM | Emax [3]: 116%
Compound: O=C(O)CC1CCn2c1cc1cc(OCc3ccc(Cl)c(C(F)(F)F)c3)ccc12 (racemic)

EC50 [2]: 38 nM | Emax [3]: 122%
Compound: COc1ccc(COc2ccc3c(c2)cc2n3CCC2CC(=O)O)cc1C#N (racemic)

EC50 [2]: 1.1 nM | Emax [3]: 100%
Compound: O=C(O)CC1CCn2c1cc1cc(OCc3ccc(OCC4CC4)c(C(F)(F)F)c3)ccc12 (racemic)

Emax [3]: 112%
Compound: CC(C)Oc1ccc(COc2ccc3c(c2)cc2n3CCC2CC(=O)O)cc1C(F)(F)F (racemic) [listing 2 of 2 here]
